# The list is not random: actives were taken first. Their share in the collection is about 2.8%.
# Rtt109 HAT inh: inhibitors of C. albicans Rtt109/Vps75 HAT, primary screen, biochemical, ThioGlo CoA-SH fluorescence, plate reader | AID 540336, 2011 | inhibition, % at 34.9 µM | 0.16% of 330,000 active | purified Rtt109/Vps75, 4 h;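 active = inhibition of at least 50% in every replicate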
# T cell HTS: modulators of CD8 T cell-vesicle binding, primary screen, mouse 2C CD8+ T cells, flow cytometry; 2C CD8+ T cell-vesicle binding; stronger effect = lower value; response (vesicle binding), % at 7 µM; 0.068% of 330,000 active; AID 2052, 2009;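 active = response, share of CD8 T cells binding vesicles, and their 90th percentile fluorescence all below set limits, cut at about 80% in these data, passing the limit was not always enough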;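 note: values below 100% mean blocked vesicle binding to the CD8+ T cells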
#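 material = purified 2C TCR transgenic mouse naive CD8+ T cells | controls = Unloaded micro-vesicles (low), QL9 vesicles with 0.7% DMSO (high) | detection = cytometric PE anti-B7-1 and Alexa647 anti-CD8 signals after 1% paraformaldehyde fixation | incubation = binding step 1.5 h, 37 °C, antibody labelling 20 min, ice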
# NR3A LBD binder: binders of NR3A ligand-binding domain, primary screen, biophysical, differential scanning fluorimetry, uHTS; Glutamate receptor ionotropic, NMDA 3A (GRIN3A) ligand-binding domain; NR3A LBD differential scanning fluorimetry, Tm shift; 0% = protein alone, 100% = glycine-bound protein; Tm shift relative to glycine control, % at 25 µM; 2.5% of 340,000 active; AID 1259313, 2017;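 active = melting temperature shift of at least 10% of the positive control shift, at one fixed dose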
# JMJD2C inh: inhibitors of GASC-1 histone demethylase, primary screen, biochemical, fluorescence, DELFIA europium. 0.069% of 330,000 active. inhibition, % at 2.35 µM. GST-JMJD2C(1-420) H3K9me3 demethylation. Lysine-specific demethylase 4C (Homo sapiens), Q9H3R0;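 active = more than half of a compound's replicate wells show inhibition beyond 50%, single wells judged on their own value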;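 note: signal counts dimethyl H3K9 product captured on neutravidin plate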
# Target sequence (Q9H3R0 1-420 limits assumed): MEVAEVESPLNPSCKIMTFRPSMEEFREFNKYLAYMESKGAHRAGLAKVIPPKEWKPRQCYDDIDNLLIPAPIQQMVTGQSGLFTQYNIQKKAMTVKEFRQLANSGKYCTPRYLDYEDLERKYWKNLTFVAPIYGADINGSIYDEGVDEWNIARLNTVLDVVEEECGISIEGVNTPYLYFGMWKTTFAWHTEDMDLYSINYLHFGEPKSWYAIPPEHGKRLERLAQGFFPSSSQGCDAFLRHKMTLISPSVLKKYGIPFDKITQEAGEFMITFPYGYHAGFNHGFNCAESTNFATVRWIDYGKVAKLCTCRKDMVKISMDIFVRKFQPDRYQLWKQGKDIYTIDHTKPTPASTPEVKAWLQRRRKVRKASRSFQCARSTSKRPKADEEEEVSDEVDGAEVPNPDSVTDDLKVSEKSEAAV
# A number is an active result; n = inactive; x = no result shown.
SMILES,Rtt109 HAT inh,T cell HTS,NR3A LBD binder,JMJD2C inh
CCSc1nnc(NC(=O)CSc2nc(CC)nc3c2c(=O)n(C)c(=O)n3C)s1,n,n,14,n
CCOc1ccc(NC(=O)c2sc3nc(C)nc(N4CCOCC4)c3c2C)cc1,n,n,16,n
CCOc1ccc(NS(=O)(=O)c2ccc(NS(=O)(=O)c3ccc(SC)cc3)cc2)cc1,n,n,28.5,n
CC(=O)Nc1ccc(NC(=O)CSc2nnc(NC(=O)c3ccc(Br)o3)s2)cc1,n,n,16,n
COc1cc(/C=N/n2cnc3c(sc4nc(C)cc(C)c43)c2=O)ccc1O,x,n,26,n
COCCN(Cc1nc2ccccc2c(=O)[nH]1)C(=O)COc1ccccc1-c1ccccc1,n,x,13,x
COC(=O)c1ccc(NCc2c(O)ccc(O)c2Br)cc1Cl,n,x,32.2,x
CN(C)c1ccc(/C=N/N2C(=S)SC(C)(C)C2N(O)C(=O)Nc2ccc([N+](=O)[O-])cc2)cc1 (stereo unspecified),n,n,11,n
COc1ccc(CCCNC(=O)C2CCC(=O)N(CCc3cccc(F)c3)C2)cc1 (stereo unspecified),n,n,n,n
O=C(/C=C/c1ccccc1)Nc1cccc(C(=O)NC2CC2)c1,n,x,n,x
O=C(Nc1nccs1)c1ccc(-c2ccc(F)cc2)o1,n,n,n,n
O=C1C=C(c2cc3ccccc3o2)C[C@@H](c2ccc(F)cc2)C1,n,n,n,n
CC1=C(C)/C(=N\OS(=O)(=O)c2ccc(C)cc2)C=CC1=O,109,n,n,n
Cc1[nH]c2ccccc2c1N=Nc1ccccc1F,n,n,13,n
O=C(Nc1ccc(-c2cn3ccsc3n2)cc1)C1CC1,n,n,14.6,n
COc1ccc(C(=O)/C=C/c2cn(CN3CCN(C)CC3)c3ccccc23)cc1,n,n,36,n
Nc1ccccc1C#Cc1ccc2[nH]ccc2c1,n,n,19,n
COc1ccc(N(C=O)C(C(=O)Nc2c(C)cccc2C)c2ccccc2)cc1 (stereo unspecified),n,n,n,n
NS(=O)(=O)c1ccc(CCNc2ncnc3sccc23)cc1,n,n,19,n
CCCCCCc1cc2cc(-c3nnc(-c4cc(OC)c(OC)c(OC)c4)o3)c(=O)oc2cc1O,x,n,n,n
CC(=O)Nc1cccc(NC(=O)CSc2ccc(C(F)(F)F)cc2[N+](=O)[O-])c1,n,n,n,n
N#CCC(=O)N/N=C/c1cn(Cc2ccccc2C#N)c2ccccc12,n,n,n,n
O=C(CCN1C(=O)/C(=C/c2ccc(F)cc2)SC1=S)NC1C=CS(=O)(=O)C1 (stereo unspecified),n,n,n,n
O=C1COC(c2ccccc2)C2CCCCN12 (stereo unspecified),n,n,16,n
O=C(Nc1ccc([N+](=O)[O-])cc1)Nc1ccc2c(c1)OCCO2,n,n,21,n
SMILES,Rtt109 HAT inh,T cell HTS,NR3A LBD binder,JMJD2C inh
CN1CCN(CCCNc2nc3ccccc3c3nc(-c4ccccc4)nn23)CC1,n,x,n,x
C=C(C)CNC(=S)NNC(=O)CCn1c2cc(Cl)ccc2c2ccc(Cl)cc21,n,n,16.2,n
Cc1cccc(NC(=O)NN2CCN(C)CC2)c1C,n,n,n,n
Cc1cccc(C)c1NC(=O)CN(C)C(=O)CC1Sc2ccccc2NC1=O (stereo unspecified),n,n,n,n
Cc1cccc(C)c1NC(=O)CNC(=O)CCNC(=O)c1ccco1,n,n,n,n
O=C(CCC1CCCC1)NNC(=O)c1ccccc1O,n,n,n,n
COc1ccc(NC(=O)c2ccc3ccccc3c2)cc1,n,n,n,n
Cc1nnc(N/N=C\c2ccc(-c3ccccc3[N+](=O)[O-])o2)n1N,n,n,n,55
COc1ccc(S(=O)(=O)Nc2nc3ccccc3nc2Nc2ccc3c(c2)OCO3)cc1,x,n,x,n
Cc1cccc2c1-c1sc(C(=O)Nc3cccnc3)cc1CO2,n,n,18,n
O=[N+]([O-])c1ccc(N/N=C/c2cccc(O)c2)cc1,n,n,26,n
CCCCOc1ccc(-c2cnc3ccccc3n2)cc1,n,n,22,n
CCOc1ncccc1C(=O)Nc1ccc(C)c(S(=O)(=O)N2CCCCCC2)c1,n,n,n,x
Oc1ccc(Nc2nc(-c3cccnc3)cs2)cc1,n,n,n,n
c1ccc(Nc2nnc(-c3cccc4ccccc34)o2)cc1,x,n,14.8,n
CS(=O)(=O)N(CC(=O)N/N=C/c1cccc2c1OCCO2)c1ccccc1Br,n,n,n,n
Cc1[nH]c2ccccc2c1C1=NNC(=Nc2ccc(F)cc2)SC1,x,n,12,n
COc1ccc(C(=O)/C=C/c2cn(CC(O)CN3CCOCC3)c3ccccc23)cc1 (stereo unspecified),n,n,n,n
Oc1ccc(Cl)cc1C1=NNC(c2ccc(Cl)cc2)C1 (stereo unspecified),n,n,11.5,n
Cc1cc(NC(=O)CSc2nc3cc(Cl)ccc3c(=O)n2C(C)C)no1,x,x,n,x
Cc1ccc2c(C)c(C)c(=O)n(C)c2c1,n,x,11,x
Cn1c(O)c(/C=C2\C=Nc3ccccc32)sc1=Nc1ccc(C(=O)O)cc1,n,n,n,n
CC1=NOC(=O)/C1=C/c1ccc(O)c(Cl)c1,n,n,20,n
COc1cc([N+](=O)[O-])ccc1NC(=O)CCCOc1ccc(C)cc1,n,n,n,n
COC(=O)c1ccc(NC(=S)NCCc2ccc(OC)cc2)cc1,n,n,n,n
O=C(O)c1ccc(-c2ccc(/C=N/Nc3ccc([N+](=O)[O-])cc3)o2)cc1,50,n,10,n
CCC(=O)Nc1cccc(NC(=S)NC(=O)c2ccccc2Cl)c1,n,n,17.2,n
O=C(COc1ccccc1Br)NCCC1=CCCCC1,n,n,n,n
Cc1ccc(NC(=O)CN(c2ccc(Cl)cc2)S(=O)(=O)c2cc([N+](=O)[O-])ccc2Cl)cc1,n,n,n,n
